Measured values reported in article PMC10693930 (Biochemistry, 2023).
Numbering of substitutions follows the chain as printed. Names may count otherwise.

Tests used:
[1] = molecular target: T1, WT SaPC (Staphylococcus aureus, UniProt A0A0H3JRU9); experiment: Pyruvate carboxylation inhibition assay with CT domain inhibitors; assay type: biochemical; details: SaPC; CT domain inhibitors
In short: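 WT SaPC (5 μg/mL) was pre-incubated with inhibitor and acetyl-CoA, and the reaction was started with 10× substrate mix (final 25 mM NaHCO3, 2.5 mM ATP, 12 mM pyruvate). MDH-coupled (10 U/mL MDH, 0.12 mM NADH); change in A340 monitored. Inhibitor 0–1 mM or 0–50 mM by compound. MDH-only controls. Triplicate; SD of three trials.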

[2] = molecular target: T2, E418A SaPC (Staphylococcus aureus, UniProt A0A0H3JRU9, E418A); experiment: Pyruvate carboxylation inhibition assay with CT domain inhibitors; assay type: biochemical; details: for change of inhibition in the presence of acetyl-CoA: 500 μM acetyl-CoA
[3] = molecular target: T1, WT SaPC; experiment: Pyruvate carboxylation assay; assay type: biochemical; details: for increase of apparent Ka in the presence of L-aspartate: 20 mM L-aspartate vs none; for ratio (Ka CoA / Ka acetyl-CoA): discrimination of acetyl-CoA over CoA
[4] = molecular target: T3, K46A SaPC (Staphylococcus aureus, UniProt A0A0H3JRU9, K46A); experiment: Pyruvate carboxylation assay; assay type: biochemical; details: K46A SaPC; for ratio (Ka CoA / Ka acetyl-CoA): discrimination of acetyl-CoA over CoA
[5] = molecular target: T2, E418A SaPC; experiment: Pyruvate carboxylation assay; assay type: biochemical
[6] = molecular target: T4, R21A SaPC (Staphylococcus aureus, UniProt A0A0H3JRU9, R21A); experiment: Pyruvate carboxylation assay; assay type: biochemical; details: R21A SaPC; for ratio (Ka CoA / Ka acetyl-CoA): discrimination of acetyl-CoA over CoA
[7] = molecular target: K411A SaPC (Staphylococcus aureus, UniProt A0A0H3JRU9, K411A); experiment: Pyruvate carboxylation assay; assay type: biochemical; details: K411A SaPC
[8] = molecular target: T1, WT SaPC; experiment: ADP phosphorylation assay; assay type: biochemical
[9] = molecular target: T3, K46A SaPC; experiment: ADP phosphorylation assay; assay type: biochemical; details: up to 1 mM acetyl-CoA
[10] = molecular target: T2, E418A SaPC; experiment: ADP phosphorylation assay; assay type: biochemical; details: up to 1 mM acetyl-CoA
[11] = molecular target: T4, R21A SaPC; experiment: ADP phosphorylation assay; assay type: biochemical; details: up to 1 mM acetyl-CoA
[12] = tested on: SaPC; details: cited from earlier work
[13] = tested on: PC; details: cited from earlier work
[14] = molecular target: ΔBCΔBCCP SaPC (Staphylococcus aureus (strain Mu50 / ATCC 700699)); experiment: SEC
[15] = molecular target: the molecule itself; experiment: SEC
[16] = Acyl-CoA alone, Table 1, fit to Equation 1 (3′5′ diphosphoadenosine: Equation 2)
[17] = Acyl-CoA + 20 mM L-aspartate, Table 1
[18] = up to 100 mM, nonspecific inhibition above 100 mM

Molecule: O=C(O)C(O)=Cc1ccc2ccccc2n1 [2-hydroxy-3-(quinoline-2-yl)propenoic acid]
- change of potency in the presence of acetyl-CoA [1]: significantly reduced potency
- inhibition of pyruvate carboxylation [2]: inhibited
- change of inhibition in the presence of acetyl-CoA [2]: unchanged

Molecule: Nc1ncnc2c1ncn2[C@@H]1O[C@H](COP(=O)(O)O)[C@@H](OP(=O)(O)O)[C@H]1O [3′5′ diphosphoadenosine, 3’5’-diphosphoadenosine]
- h (Hill coefficient) ([3]; Acyl-CoA alone, Table 1): 1.6 ± 0.7
- Ka (apparent activation constant) [3, 16]: 5900 ± 3100 µM
- concentration range in which SaPC is activated ([3]; WT SaPC (Figure S2)): up to 7 mM
- concentration at which inhibitory ([3]; WT SaPC (Figure S2), attributed to competition with ATP in BC domain): greater than 7 mM
- estimated apparent Ka ([3]; WT SaPC, fit to Equation 2, Ki fixed at 5 mM): ~ 5.9 mM

Molecule: CC(=O)SCCNC(=O)CCNC(=O)[C@H](O)C(C)(C)COP(=O)(O)OP(=O)(O)OC[C@H]1O[C@@H](n2cnc3c(N)ncnc32)[C@H](O)[C@@H]1OP(=O)(O)O [Acetyl-CoA]
- Ka (apparent activation constant) [3, 17]: 4.1 ± 0.3 µM
- h (Hill coefficient) [3, 17]: 3.3 ± 0.6
- h (Hill coefficient) ([3]; Acyl-CoA alone, Table 1): 1.5 ± 0.1
- Ka (apparent activation constant) [3, 16]: 1.5 ± 0.1 µM
- increase of apparent Ka in the presence of L-aspartate ([3]; WT SaPC): ~ 4 fold
- Ka (apparent activation constant) ([3]; WT SaPC, Table 2 series): 1.5 ± 0.1 µM
- ratio (Ka CoA / Ka acetyl-CoA) ([3]; WT SaPC): 33
- ratio (Ka CoA / Ka acetyl-CoA) ([3]; WT SaPC, listed as acetyl-CoA): ~ 30
- Ka (apparent activation constant) [4]: 340 ± 30 µM
- ratio (Ka CoA / Ka acetyl-CoA) [4]: 4
- ratio (Ka CoA / Ka acetyl-CoA) ([4]; listed as acetyl-CoA): 4 – 5
- activation of pyruvate carboxylation ([5]; up to 4 mM acetyl-CoA and 30 mM CoA): unresponsive to activation
- Ka (apparent activation constant) [6]: 340 ± 50 µM
- ratio (Ka CoA / Ka acetyl-CoA) [6]: 5
- ratio (Ka CoA / Ka acetyl-CoA) ([6]; listed as acetyl-CoA): 4 – 5
- Ka (apparent activation constant) [7]: 5.8 ± 0.2 µM
- ratio (Ka CoA / Ka acetyl-CoA) ([7]; discrimination of acetyl-CoA over CoA): 17
- Ka (apparent activation constant) ([8]; WT SaPC, ADP phosphorylation by carbamoyl phosphate): 15 ± 6 µM
- concentration giving slight inhibition of ADP phosphorylation ([8]; in all cases, including WT (Figure S4)): greater than 4 mM
- activation of ADP phosphorylation [9]: unable to be activated
- activation of ADP phosphorylation [10]: unable to be activated
- activation of ADP phosphorylation [11]: unable to be activated
- greater affinity than CoA [12]: ~ 100 fold
- increase of binding affinity by the acetyl moiety [12]: ~ 80 fold
- increase of kcat in the presence of activator [12]: 5-10 fold
- increase of kcat in the presence of activator ([13]; depends on the organism): up to 35 fold

Molecule: CC(=O)NCCNC(=O)CCNC(=O)[C@H](O)C(C)(C)COP(=O)(O)OP(=O)(O)OC[C@H]1O[C@@H](n2cnc3c(N)ncnc32)[C@H](O)[C@@H]1OP(=O)(O)O [Acetyl-aza(dethia)-CoA, acetyl-aza(dethia)-CoA]
- h (Hill coefficient) ([3]; Acyl-CoA alone, Table 1): 1.3 ± 0.4
- Ka (apparent activation constant) [3, 16]: 2500 ± 1000 µM

Molecule: CC(=O)CCCNC(=O)CCNC(=O)[C@H](O)C(C)(C)COP(=O)(O)OP(=O)(O)OC[C@H]1O[C@@H](n2cnc3c(N)ncnc32)[C@H](O)[C@@H]1OP(=O)(O)O [Acetyl-carba(dethia)-CoA, acetyl-carba(dethia)-CoA]
- Ka (apparent activation constant) [3, 17]: 190 ± 10 µM
- h (Hill coefficient) [3, 17]: 3.1 ± 0.6
- h (Hill coefficient) ([3]; Acyl-CoA alone, Table 1): 1.5 ± 0.2
- Ka (apparent activation constant) [3, 16]: 53 ± 4 µM
- increase of apparent Ka in the presence of L-aspartate ([3]; WT SaPC): ~ 4 fold

Molecule: CC(=O)OCCNC(=O)CCNC(=O)[C@H](O)C(C)(C)COP(=O)(O)OP(=O)(O)OC[C@H]1O[C@@H](n2cnc3c(N)ncnc32)[C@H](O)[C@@H]1OP(=O)(O)O [Acetyl-oxa(dethia)-CoA, acetyl-oxa(dethia)-CoA]
- Ka (apparent activation constant) [3, 17]: 270 ± 20 µM
- h (Hill coefficient) [3, 17]: 3.3 ± 0.7
- h (Hill coefficient) ([3]; Acyl-CoA alone, Table 1): 1.5 ± 0.3
- Ka (apparent activation constant) [3, 16]: 73 ± 11 µM
- increase of apparent Ka in the presence of L-aspartate ([3]; WT SaPC): ~ 4 fold

Molecule: N[C@@H](CC(=O)O)C(=O)O [L-aspartate]
- inhibition of pyruvate carboxylation [4, 18]: not inhibited
- inhibition of pyruvate carboxylation [5, 18]: not inhibited
- inhibition of pyruvate carboxylation [6, 18]: not inhibited
- decrease of kcat in the presence of inhibitor [12]: 2-5 fold

Molecule: N[C@@H](CCC(=O)O)C(=O)O [L-glutamate]
- concentration at which pyruvate carboxylation is inhibited ([3]; WT SaPC, nonspecific effect (Figure S5)): exceeding 100 mM

Molecule: CC(=O)SCCNC(=O)CCNC(=O)[C@H](O)C(C)(C)CO [acetylpantetheine]
- binding and activation of PC ([13]; lacks the nucleotidyl portion): binds to but does not activate PC

Molecule: O=C(O)C(=O)Cc1ccccc1 [phenylpyruvate]
- change of potency in the presence of acetyl-CoA [1]: significantly reduced potency
- inhibition of pyruvate carboxylation [2]: inhibited
- change of inhibition in the presence of acetyl-CoA [2]: unchanged

Molecule: ΔBCΔBCCP SaPC (domain or fragment)
- stoichiometry N [14]: 2

B1: Staphylococcus aureus pyruvate carboxylase, wild type (enzyme)
chain: MKQIKKLLVANRGEIAIRIFRAAAELDISTVAIYSNEDKSSLHRYKADESYLVGSDLGPAESYLNIERIIDVAKQANVDAIHPGYGFLSENEQFARRCAEEGIKFIGPHLEHLDMFGDKVKARTTAIKADLPVIPGTDGPIKSYELAKEFAEEAGFPLMIKATSGGGGKGMRIVREESELEDAFHRAKSEAEKSFGNSEVYIERYIDNPKHIEVQVIGDEHGNIVHLFERDCSVQRRHQKVVEVAPSVGLSPTLRQRICDAAIQLMENIKYVNAGTVEFLVSGDEFFFIEVNPRVQVEHTITEMVTGIDIVKTQILVAAGADLFGEEINMPQQKDITTLGYAIQCRITTEDPLNDFMPDTGTIIAYRSSGGFGVRLDAGDGFQGAEISPYYDSLLVKLSTHAISFKQAEEKMVRSLREMRIRGVKTNIPFLINVMKNKKFTSGDYTTKFIEETPELFDIQPSLDRGTKTLEYIGNVTINGFPNVEKRPKPDYELASIPTVSSSKIASFSGTKQLLDEVGPKGVAEWVKKQDDVLLTDTTFRDAHQSLLATRVRTKDMINIASKTADVFKDGFSLEMWGGATFDVAYNFLKENPWERLERLRKAIPNVLFQMLLRASNAVGYKNYPDNVIHKFVQESAKAGIDVFRIFDSLNWVDQMKVANEAVQEAGKISEGTICYTGDILNPERSNIYTLEYYVKLAKELEREGFHILAIKDMAGLLKPKAAYELIGELKSAVDLPIHLHTHDTSGNGLLTYKQAIDAGVDIIDTAVASMSGLTSQPSANSLYYALNGFPRHLRTDIEGMESLSHYWSTVRTYYSDFESDIKSPNTEIYQHEMPGGQYSNLSQQAKSLGLGERFDEVKDMYRRVNFLFGDIVKVTPSSKVVGDMALYMVQNDLDEQSVITDGYKLDFPESVVSFFKGEIGQPVNGFNKDLQAVILKGQEALTARPGEYLEPVDFEKVRELLEEEQQGPVTEQDIISYVLYPKVYEQYIQTRNQYGNLSLLDTPTFFFGMRNGETVEIEIDKGKRLIIKLETISEPDENGNRTIYYAMNGQARRIYIKDENVHTNANVKPKADKSNPSHIGAQMPGSVTEVKVSVGETVKANQPLLITEAMKMETTIQAPFDGVIKQVTVNNGDTIATGDLLIEIEKATD
modifications: biotin, covalently tethered to the BCCP domain (co-expressed with BirA to ensure complete biotinylation; residue not stated)
- stoichiometry N [15]: 4

B2: K46A SaPC (enzyme)
chain: B1 chain with K46A
modifications: biotin, covalently tethered to the BCCP domain (co-expressed with BirA to ensure complete biotinylation; residue not stated)
- stoichiometry N [15]: 4

B3: R21A SaPC (enzyme)
chain: B1 chain with R21A
modifications: biotin, covalently tethered to the BCCP domain (co-expressed with BirA to ensure complete biotinylation; residue not stated)
- stoichiometry N [15]: 4

B4: E418A SaPC (enzyme)
chain: B1 chain with E418A
modifications: biotin, covalently tethered to the BCCP domain (co-expressed with BirA to ensure complete biotinylation; residue not stated)
- stoichiometry N [15]: 4
